Converted amounts (≈) assume the structure as drawn.
Columns and labels:
WI-38 = assay: Antiproliferative activity against human WI38 cells after 72 hrs by MTT assay; assay type: functional, cell-based; details: WI-38, 72 h
Summary of the method: (§1)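 Monolayers grown in DMEM with 10% FBS, 2 mM L-glutamine and penicillin/streptomycin at 37 °C, 5% CO2. Seeded at 1 × 10⁴–3 × 10⁴ cells/mL on day 0. Compounds from 0.04 M DMSO stocks added at five 10-fold dilutions (10⁻⁸–10⁻⁴ M final), with matched DMSO controls, for 72 h. MTT added for 4 h, formazan dissolved in DMSO, absorbance read at 570 nm. Percentage growth calculated against time-zero and untreated OD. IC50 is 50% inhibition of proliferation.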

Sindbis virus = assay: Antiviral activity against Sindbis virus-induced cytopathogenicity in Vero cells; assay type: functional
[1] = Cytotoxicity against E6SM cells; assay type: cell-based; details: human, read-out: MCC
Summary of the method: (§2)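 Cells seeded at 5 × 10³ cells/well and exposed to medium containing a range of test compound concentrations. After 3 days at 37 °C, cell morphology examined microscopically. Reported as minimum cytotoxic concentration (MCC), the concentration causing a microscopically detectable alteration of normal cell morphology.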

Coxsackievirus B4 = assay: Antiviral activity against Coxsackie virus B4-induced cytopathogenicity in Vero cells; assay type: functional; details: Enterovirus B
MCF7 = assay: Antiproliferative activity against human MCF7 cells after 72 hrs by MTT assay; assay type: functional, cell-based; details: MCF7, 72 h; summary of the method: as §1
[2] = system: Vesicular stomatitis virus; assay: Antiviral activity against in Vesicular stomatitis virus-induced cytopathogenicity in E6SM cells; assay type: functional
L1210 = assay: Antiproliferative activity against mouse L1210 cells; assay type: functional, cell-based
Summary of the method: (§3)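 Suspension cells seeded at 50 × 10³ cells/well with a range of test compound concentrations. Cell number counted with a Coulter counter after 2 days (L1210) or 3 days (Molt4/C8, CEM). IC50 is the concentration that cuts cell growth by 50% versus untreated controls, read from plots of cell number (% of control) against concentration.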

[3] = Antiproliferative activity against human Molt4/C8 cells; assay type: functional, cell-based; details: MOLT-4; summary of the method: as §3
Human alphaherpesvirus 2 [4] = assay: Antiviral activity against HSV2 G-induced cytopathogenicity in E6SM cells; assay type: functional; details: Human alphaherpesvirus 2, G
Human alphaherpesvirus 1 [5] = assay: Antiviral activity against HSV1 KOS-induced cytopathogenicity in E6SM cells; assay type: functional; details: Human alphaherpesvirus 1, KOS
MIA PaCa-2 = assay: Antiproliferative activity against human MiaPaCa2 cells after 72 hrs by MTT assay; assay type: functional, cell-based; summary of the method: as §1
HEp-2 = assay: Antiproliferative activity against human Hep2 cells after 72 hrs by MTT assay; assay type: functional, cell-based; details: HEp-2, 72 h; summary of the method: as §1
HeLa = assay: Antiproliferative activity against human HeLa cells after 72 hrs by MTT assay; assay type: functional, cell-based; summary of the method: as §1
[6] = system: Vesicular stomatitis virus; assay: Antiviral activity against in Vesicular stomatitis virus- induced cytopathogenicity in HeLa cells; assay type: functional
CCRF-CEM = assay: Antiproliferative activity against human CEM cells; assay type: functional, cell-based; summary of the method: as §3
Punta Toro virus = assay: Antiviral activity against Punta Toro virus-induced cytopathogenicity in Vero cells; assay type: functional
Human alphaherpesvirus 1 [7] = assay: Antiviral activity against HSV1 TK- KOS ACV-induced cytopathogenicity in E6SM cells; assay type: functional; details: Human alphaherpesvirus 1, KOS
SW-620 = assay: Antiproliferative activity against human SW620 cells after 72 hrs by MTT assay; assay type: functional, cell-based; details: SW-620, 72 h; summary of the method: as §1
Human alphaherpesvirus 1 [8] = assay: Antiviral activity against HSV1 TK- KOS ACV -induced cytopathogenicity in HEL cells; assay type: functional; details: Human alphaherpesvirus 1, KOS
[9] = system: Vesicular stomatitis virus; assay: Antiviral activity against in Vesicular stomatitis virus-induced cytopathogenicity in HEL cells; assay type: functional
Human alphaherpesvirus 1 [10] = assay: Antiviral activity against HSV1 KOS-induced cytopathogenicity in HEL cells; assay type: functional; details: Human alphaherpesvirus 1, KOS
Human alphaherpesvirus 2 [11] = assay: Antiviral activity against HSV2 G-induced cytopathogenicity in HEL cells; assay type: functional; details: Human alphaherpesvirus 2, G
[12] = Cytotoxicity against HEL cells; assay type: cell-based; details: human; summary of the method: as §2
[13] = Homo sapiens, MIA PaCa-2, 72 h, read-out: IC50

| Structure (SMILES) | IC50 (WI-38) | MIC (Sindbis virus) | MCC [1] | MIC (Coxsackievirus B4) | IC50 (MCF7) | MIC [2] | IC50 (L1210) | IC50 [3] | MIC (Human alphaherpesvirus 2 [4]) | MIC (Human alphaherpesvirus 1 [5]) | IC50 (MIA PaCa-2; [13]) | IC50 (HEp-2) | IC50 (HeLa) | MIC [6] | IC50 (CCRF-CEM) | MIC (Punta Toro virus) | MIC (Human alphaherpesvirus 1 [7]) | IC50 (SW-620) | further results |
| --- | --- | --- | --- | --- | --- | --- | --- | --- | --- | --- | --- | --- | --- | --- | --- | --- | --- | --- | --- |
| O=C1O/C(=C\Cn2cc(-c3ccc(Br)o3)c(=O)[nH]c2=O)C(OCc2ccccc2)=C1OCc1ccccc1 | 16 µM | > 70 µM | 347 µM | > 70 µM | 29 µM | 70 µM (≈ 40.4 µg/mL) | 115 µM | 125 µM | > 70 µM | > 70 µM | 27 µM | 28 µM | 24 µM | 70 µM (≈ 40.4 µg/mL) | 134 µM | > 70 µM | > 70 µM | 49 µM |  |
| O=C1O/C(=C\Cn2cc(-c3ccco3)c(=O)[nH]c2=O)C(OCc2ccccc2)=C1OCc1ccccc1 | 1.8 µM | > 6.4 µM | 32 µM | > 6.4 µM | 2 µM | > 6.4 µM | 6.8 µM | 6.6 µM | > 6.4 µM | > 6.4 µM | 1.6 µM | 2.2 µM | 2 µM | > 6.4 µM | 7 µM | > 6.4 µM | > 6.4 µM | 2.4 µM |  |
| O=C1O/C(=C\Cn2cc(-c3ccccc3)c(=O)[nH]c2=O)C(OCc2ccccc2)=C1OCc1ccccc1 | 28 µM | > 157 µM | 787 µM | > 157 µM | 18 µM | 157 µM (≈ 79.8 µg/mL) | 142 µM | 159 µM | > 157 µM | > 157 µM | 18 µM | 22 µM | 25 µM | > 157 µM | 122 µM | > 157 µM | > 157 µM | 21 µM |  |
| O=C1O/C(=C(\Br)Cn2c(Br)c(/C=C/Br)c(=O)[nH]c2=O)C(OCc2ccccc2)=C1OCc1ccccc1 | 49 µM | > 116 µM | 578 µM | > 116 µM | 15 µM | > 116 µM | 32 µM | 110 µM | > 116 µM | > 116 µM | 20 µM | 22 µM | 22 µM | > 116 µM | 91 µM | > 116 µM | > 116 µM | ≥ 100 µM |  |
| CC#Cc1cn(C/C=C2\OC(=O)C(OCc3ccccc3)=C2OCc2ccccc2)c(=O)[nH]c1=O | 0.2 µM | 1.6 µM (≈ 0.753 µg/mL) | 2 µM | 1.6 µM (≈ 0.753 µg/mL) | 0.2 µM | > 0.4 µM | 0.47 µM | 0.78 µM | > 0.4 µM | > 0.4 µM |  | 0.7 µM | 0.2 µM | 1.6 µM (≈ 0.753 µg/mL) | 0.77 µM | > 1.6 µM | > 0.4 µM | 0.3 µM | IC50 (MIA PaCa-2; mia paca-2): 0.5 µM |
| Nc1ncnc2c1ncn2C[C@H](O)CO [(S)-DHPA] |  | > 500 µM |  | > 500 µM |  |  |  |  |  |  |  |  |  | > 500 µM |  | 300 µM (≈ 62.8 µg/mL) |  |  |  |
| O=C1O/C(=C\Cn2cc(-c3ccccc3)c(=O)[nH]c2=O)C(O)=C1O | > 100 µM | > 100 µM |  | > 100 µM | > 100 µM |  | 354 µM | 322 µM |  |  | > 100 µM | > 100 µM | > 100 µM | > 100 µM | 282 µM | > 100 µM |  | > 100 µM | MIC (Human alphaherpesvirus 1 [8]): > 100 µM; MIC [9]: > 100 µM; MIC (Human alphaherpesvirus 1 [10]): > 100 µM; MIC (Human alphaherpesvirus 2 [11]): > 100 µM; MCC [12]: 100 µM |
| O=C1O/C(=C\Cn2cc(-c3cccs3)c(=O)[nH]c2=O)C(OCc2ccccc2)=C1OCc1ccccc1 | 19 µM | > 156 µM | 780 µM | > 156 µM | 17 µM | > 156 µM | 142 µM | 150 µM | > 156 µM | > 156 µM | 16.5 µM | 18 µM | 18 µM | > 156 µM | 117 µM | > 156 µM | > 6.4 µM | 21 µM |  |
| C=C=Cc1cn(C/C=C2\OC(=O)C(OCc3ccccc3)=C2OCc2ccccc2)c(=O)[nH]c1=O | > 100 µM | > 200 µM | 40 µM | > 200 µM | 77 µM | 8 µM (≈ 3.76 µg/mL) | > 250 µM | > 250 µM | > 8 µM | > 8 µM | > 100 µM | > 100 µM | > 100 µM | > 40 µM | > 250 µM | > 200 µM | > 8 µM | > 100 µM |  |

Source: ChEMBL document CHEMBL1144557, “The novel C-5 aryl, alkenyl, and alkynyl substituted uracil derivatives of L-ascorbic acid: synthesis, cytostatic, and antiviral activity evaluations” (Bioorg Med Chem, 2007)
